Experimental data gathered from unrelated publications.
Each line is one published result; the experiments were not run side by side.
Effect on: cell growth or viability

SMILES | cell line | method | tested at | time | measurement | result
Cc1cc(C)cc(COc2cc3c(cc2OCc2cc(C)cc(C)c2)C2CC(O)(Cc4cn(CCOCCOCCOCCNC(=O)CNc5cccc6c5C(=O)N(C5CCC(=O)NC5=O)C6=O)nn4)CC(C)N2CC3)c1 (stereo not shown) | ASPC1 | MTT | – | – | IC50 | 3210 nM
COC(=O)c1c(C)ncn1CC(c1cn(C)c2ccccc12)c1cn(C)c2ccccc12 | HaCaT | MTS | 20 µM | 24 h | inhibition | 12.6%
CC(C)=CCC[C@](C)(O)[C@H]1CC[C@]2(C)[C@@H]1[C@H](O)C[C@@H]1[C@@]3(C)CC[C@H](O[C@@H]4O[C@H](CO)[C@@H](O)[C@H](O)[C@H]4O[C@@H]4O[C@H](CO)[C@@H](O)[C@H](O)[C@H]4O)C(C)(C)[C@@H]3CC[C@]12C | NCI-H358 | MTT | – | 72 h | IC20 | > 100000 nM
N=C(N)c1ccc(OCCCCCOc2ccc(C(=N)N)cc2)cc1 | HaCaT | MTS | 20 µM | 24 h | inhibition | 11.2%
COc1cc(Nc2nccc(-c3cnn4nc(OC)ccc34)n2)cc(C(F)(F)F)c1 | RERF-LC-MS | ATP luminescence | – | – | IC50 | 590 nM
Cc1cc(C)cc(COc2cc3c(cc2OCc2cc(C)cc(C)c2)[C@H]2C[C@](O)(Cc4cn(CC5CC5)nn4)C[C@H](C)N2CC3)c1 | ASPC1 | MTT | – | – | IC50 | 612 nM
COC(C)(C)CCC[C@](C)(O)[C@H]1CC[C@]2(C)[C@@H]1[C@H](O)C[C@@H]1[C@@]3(C)CC[C@H](O)C(C)(C)[C@@H]3CC[C@]12C | NCI-H358 | MTT | – | 72 h | IC20 | 4480 nM
CC(C)C[C@H](NC(=O)[C@H](Cc1ccccc1)NC(=O)c1cnccn1)B(O)O | KARPAS-299 | ATP luminescence | – | – | IC50 | 5.2 nM
CCc1ncn(CC(c2c[nH]c3ccc(C)cc23)c2c[nH]c3ccc(C)cc23)c1C(=O)OC | HaCaT | MTS | 20 µM | 24 h | inhibition | 23%
C=CC(=O)N1CCC[C@@H](n2nc(-c3ccc(Oc4ccccc4)cc3)c3c(N)ncnc32)C1 | KU812 | – | – | 48 h | GI50 | 3080 nM
CN1C[C@H](C(=O)N[C@]2(C)O[C@@]3(O)[C@@H]4CCCN4C(=O)[C@H](Cc4ccccc4)N3C2=O)C[C@@H]2c3cccc4[nH]cc(c34)C[C@H]21 | WI-38 | MTT | – | 72 h | EC50 | 80000 nM
COc1ccc(-c2ccc(-c3ccc(C(=N)N)nc3)s2)cc1Cl | SNB-19 | SRB | – | – | GI50 | 1700 nM
Cc1cc(C)cc(COc2cc3c(cc2OCc2cc(C)cc(C)c2)[C@H]2C[C@](O)(Cc4cn(-c5ccccc5)nn4)C[C@H](C)N2CC3)c1 | ASPC1 | MTT | – | – | IC50 | 593 nM
Cc1cc(Nc2ncc(Cl)c(Nc3ccccc3S(=O)(=O)C(C)C)n2)c(OC(C)C)cc1C1CCNCC1 | KARPAS-299 | MTT | 0.55556 µg/mL | 72 h | inhibition | 73.4%
Cc1cc(C)cc(COc2cc3c(cc2OCc2cc(C)cc(C)c2)C2CC(O)(Cc4cn(CCOCCOCCOCCOc5ccc6c(c5)C(=O)N(C5CCC(=O)NC5=O)C6=O)nn4)CC(C)N2CC3)c1 (stereo not shown) | ASPC1 | MTT | – | – | IC50 | 1120 nM
C[C@@H](Oc1cc(-c2cnn(C3CCNCC3)c2)cnc1N)c1c(Cl)ccc(F)c1Cl | KARPAS-299 | MTT | 0.008 µg/mL | 72 h | inhibition | 27.5%
Cc1cc(C)cc(COc2cc3c(cc2OCc2cc(C)cc(C)c2)[C@H]2C[C@](O)(Cc4cn(Cc5cc(C(F)(F)F)cc(C(F)(F)F)c5)nn4)C[C@H](C)N2CC3)c1 | ASPC1 | MTT | – | – | IC50 | 836 nM
COc1cc(-c2ccc(-c3ccc(C(=N)N)nc3)s2)cc(OC)c1OC | SNB-19 | SRB | – | – | GI50 | 4730 nM
C/C=C/C(=O)Nc1ccc(CCn2cc(C[C@@]3(O)C[C@@H]4c5cc(OCc6cc(C)cc(C)c6)c(OCc6cc(C)cc(C)c6)cc5CCN4[C@@H](C)C3)nn2)cc1 | ASPC1 | MTT | – | – | IC50 | 870 nM
COC(=O)c1c(C)ncn1CC(c1c[nH]c2ccccc12)c1c[nH]c2ccccc12 | HaCaT | MTS | 20 µM | 24 h | inhibition | 9.7%
Cc1ccc(Cn2cc(C[C@@]3(O)C[C@@H]4c5cc(OCc6cc(C)cc(C)c6)c(OCc6cc(C)cc(C)c6)cc5CCN4[C@@H](C)C3)nn2)cc1 | ASPC1 | MTT | – | – | IC50 | 560 nM
Cc1cn(CC(c2cn(C)c3ccccc23)c2cn(C)c3ccccc23)nn1 | HaCaT | MTS | 20 µM | 24 h | inhibition | 9.6%
